{"source": "ChEMBL document CHEMBL1145024", "about": "“Unique structure-activity relationship for 4-isoxazolyl-1,4-dihydropyridines” (J Med Chem, 2003)", "key": {"[1]": {"test": "Inhibition of L-type calcium channel subunits alpha1C, beta1b, and alpha2-delta subunits expressed in Human embryonic kidney tsa-201 cells", "assay_type": "cell-based", "method_in_brief": "(§1)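 Whole-cell patch clamp on GFP-positive tsa-201 cells transiently co-transfected (calcium phosphate) with α1C, β1b, α2-δ and GFP, then held at 28 °C for 2–4 days. Bath contained 5 mM BaCl2 as the charge carrier (pH 7.2), and pipettes held CsMS/EGTA. Currents were elicited from −80 mV to test potentials. Compound was diluted from a 10 mM DMSO stock and microperfused, and dose–response curves were fitted individually.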"}, "[2]": {"test": "Maximum inhibition of L-type calcium channel expressed in HEK tsa-201 cells from Patch Clamp analysis", "assay_type": "functional, HEK293", "method_in_brief": "as §1"}, "Homo sapiens": {"organism": "Homo sapiens", "test": "Percent recovery of Human embryonic kidney tsa-201 cells", "assay_type": "functional"}}}
{"smiles": "CCOC(=O)C1=C(C)N=C(C)/C(=C(/O)OCC)C1c1c(C)noc1CCc1ccc2ccccc2c1", "note": "(stereo not given)", "values": [{"measurement": "IC50", "setting": "[1]", "result": 1180, "unit": "nM"}, {"measurement": "Max inhibition", "setting": "[2]", "result": 100}, {"measurement": "Recovery", "setting": "Homo sapiens", "result": 41, "unit": "%"}]}
{"smiles": "CCOC(=O)C1=C(C)N=C(C)/C(=C(/O)OCC)C1c1c(-c2ccccc2OC)noc1C", "note": "(stereo not given)", "values": [{"measurement": "Max inhibition", "setting": "[2]", "result": 55}, {"measurement": "Recovery", "setting": "Homo sapiens", "result": 69, "unit": "%"}]}
{"smiles": "CCOC(=O)C1=C(C)N=C(C)/C(=C(/O)OCC)C1c1c(C)noc1CCc1cccc(Br)c1", "note": "(stereo not given)", "values": [{"measurement": "IC50", "setting": "[1]", "result": 130, "unit": "nM"}, {"measurement": "Max inhibition", "setting": "[2]", "result": 100}, {"measurement": "Recovery", "setting": "Homo sapiens", "result": 48, "unit": "%"}]}
{"smiles": "COC(=O)C1=C(C)N=C(C)/C(=C(/O)OC)C1c1c(-c2ccc(F)cc2)noc1C", "note": "(stereo not given)", "values": [{"measurement": "IC50", "setting": "[1]", "result": 2710, "unit": "nM"}, {"measurement": "Max inhibition", "setting": "[2]", "result": 93}, {"measurement": "Recovery", "setting": "Homo sapiens", "result": 66, "unit": "%"}]}
{"smiles": "COC(=O)C1=C(C)N=C(C)/C(=C(/O)OC)C1c1c(-c2ccc(Cl)cc2)noc1C", "note": "(stereo not given)", "values": [{"measurement": "IC50", "setting": "[1]", "result": 1740, "unit": "nM"}, {"measurement": "Max inhibition", "setting": "[2]", "result": 85}, {"measurement": "Recovery", "setting": "Homo sapiens", "result": 64, "unit": "%"}]}
{"smiles": "CCOC(=O)C1=C(C)N=C(C)/C(=C(/O)OCC)C1c1c(-c2ccccc2Cl)noc1C", "note": "(stereo not given)", "values": [{"measurement": "IC50", "setting": "[1]", "result": 9680, "unit": "nM"}, {"measurement": "Max inhibition", "setting": "[2]", "result": 70}, {"measurement": "Recovery", "setting": "Homo sapiens", "result": 65, "unit": "%"}]}
{"smiles": "COC(=O)C1=C(C)N=C(C)/C(=C(/O)OC)C1c1c(-c2ccc(Br)cc2)noc1C", "note": "(stereo not given)", "values": [{"measurement": "IC50", "setting": "[1]", "result": 580, "unit": "nM"}, {"measurement": "Max inhibition", "setting": "[2]", "result": 88}, {"measurement": "Recovery", "setting": "Homo sapiens", "result": 60, "unit": "%"}]}
{"smiles": "CCOC(=O)C1=C(C)N=C(C)/C(=C(/O)OCC)C1c1c(-c2ccc(Cl)cc2)noc1C", "note": "(stereo not given)", "values": [{"measurement": "Max inhibition", "setting": "[2]", "result": 100}, {"measurement": "Recovery", "setting": "Homo sapiens", "result": 77, "unit": "%"}]}
{"smiles": "CCOC(=O)C1=C(C)N=C(C)/C(=C(/O)OCC)C1c1c(C)noc1C", "note": "(stereo not given)", "values": [{"measurement": "IC50", "setting": "[1]", "result": 8100, "unit": "nM"}, {"measurement": "Max inhibition", "setting": "[2]", "result": 100}, {"measurement": "Recovery", "setting": "Homo sapiens", "result": 87, "unit": "%"}]}
{"smiles": "CCOC(=O)C1=C(C)N=C(C)/C(=C(/O)OCC)C1c1c(C)noc1CCc1ccccc1", "note": "(stereo not given)", "values": [{"measurement": "IC50", "setting": "[1]", "result": 1790, "unit": "nM"}, {"measurement": "Max inhibition", "setting": "[2]", "result": 100}, {"measurement": "Recovery", "setting": "Homo sapiens", "result": 46, "unit": "%"}]}
{"smiles": "CCOC(=O)C1=C(C)N=C(C)/C(=C(/O)OCC)C1c1c(-c2cc(Cl)ccc2OC)noc1C", "note": "(stereo not given)", "values": [{"measurement": "IC50", "setting": "[1]", "result": 6860, "unit": "nM"}, {"measurement": "Max inhibition", "setting": "[2]", "result": 33}, {"measurement": "Recovery", "setting": "Homo sapiens", "result": 82, "unit": "%"}]}
{"smiles": "CCOC(=O)C1=C(C)N=C(C)/C(=C(/O)OCC)C1c1c(-c2cccc(Cl)c2)noc1C", "note": "(stereo not given)", "values": [{"measurement": "IC50", "setting": "[1]", "result": 1980, "unit": "nM"}, {"measurement": "Max inhibition", "setting": "[2]", "result": 100}, {"measurement": "Recovery", "setting": "Homo sapiens", "result": 65, "unit": "%"}]}
{"smiles": "CCOC(=O)C1=C(C)N=C(C)/C(=C(/O)OCC)C1c1c(C)noc1CCc1cccc2ccccc12", "note": "(stereo not given)", "values": [{"measurement": "IC50", "setting": "[1]", "result": 470, "unit": "nM"}, {"measurement": "Max inhibition", "setting": "[2]", "result": 76}, {"measurement": "Recovery", "setting": "Homo sapiens", "result": 43, "unit": "%"}]}
{"smiles": "CCOC(=O)C1=C(C)N=C(C)/C(=C(/O)OCC)C1c1c(C)noc1CCc1cccc(OC)c1", "note": "(stereo not given)", "values": [{"measurement": "IC50", "setting": "[1]", "result": 1590, "unit": "nM"}, {"measurement": "Max inhibition", "setting": "[2]", "result": 100}, {"measurement": "Recovery", "setting": "Homo sapiens", "result": 49, "unit": "%"}]}
